The source of these data is ChEMBL document CHEMBL5338759, “N-Phenyl-1-(phenylsulfonyl)-1H-1,2,4-triazol-3-amine as a New Class of HIV-1 Non-nucleoside Reverse Transcriptase Inhibitor” (J Med Chem, 2023).

The source made the active and inactive calls. The rule behind the calls is not given here.

The subject of data set [1] is Human immunodeficiency virus 1. The experiment in a line: Antiviral activity against wild type HIV1 IIIB infected in human TZM-bl cells. Type of data set: functional, organism-based. The settings on record: Human immunodeficiency virus 1, IIIB. Summed up:
(§1)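 TZM-bl cells (2x10⁵/mL) infected with HIV-1 IIIB grown in H9 cells, with 15 µg/mL DEAE-dextran; serial dilutions from 10 mM DMSO stocks, DMSO held constant (0.005% or 0.05%); 37°C, 5% CO₂, 48 hr; cells lysed, luciferase RLU read.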

In data set [2] the test system is Human immunodeficiency virus 1. The experiment in a line: Antiviral activity against HIV1 harboring A17 mutant infected in human TZM-bl cells. It is filed as functional, organism-based. To be noted: for EC50 / IC50: Human immunodeficiency virus 1, TZM-bl. Summed up: (§2)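 TZM-bl cells (2x10⁵/mL) were infected with mutant virus in the presence of 15 µg/mL DEAE-dextran. A17 (IIIB variant) was grown in H9 cells; the other mutants were NL4-3-based plasmids transfected into 293T cells, then expanded in H9 cells. Compounds were tested at 0.05–500 nM (DMSO constant within an assay) for 48 hr at 37°C. Read-out was luciferase RLU from lysed cells, with at least 6 replicates over multiple days.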

Data set [3] concerns TZM. The experiment in a line: Cytotoxicity against human TZM-bl cells assessed as reduction in cell viability by MTS assay. Type of data set: functional. (In general: Formazan colour is commonly taken as a measure of viable cells.)
The nature of data set [4]: Selectivity index, ratio of CC50 for cytotoxicity against human TZM-bl cells assessed as reduction in cell viability by MTS assay to EC50 for antiviral activity against wild type HIV1 IIIB infected in human TZM-bl cells. It is filed as toxicity, cell-based. The settings on record: read-out: Ratio CC50/EC50.
Data set [5] can be described thus: Selectivity index, ratio of CC50 for cytotoxicity against human TZM-bl cells assessed as reduction in cell viability by MTS assay to EC50 for antiviral activity against HIV1 harboring A17 mutant infected in human TZM-bl cells. Type of data set: toxicity, cell-based. The settings on record: read-out: Ratio CC50/EC50.
Data set [6] can be described thus: Neurotoxicity in mouse primary neurons assessed as loss of MAP-2 area incubated for 48 hrs by imaging analysis. Type of data set: toxicity, cell-based. The settings on record: neuron. Summed up:
(§3)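 Primary E16 CD1 mouse cortex/hippocampus cultures (>95% neurons) treated at 20 days in vitro with 10X dilutions made in artificial CSF, final 0.1–10,000 nM, for 48 hr; fixed in methanol:acetic acid (97:3), stained for MAP-2; relative MAP-2 intensity and area quantified by image analysis, […] (±SD) fitted from dose response.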

The subject of data set [7] is Human immunodeficiency virus. The experiment in a line: Antiviral activity against wild type HIV IIIB infected in human TZM-bl cells. To be noted: Human immunodeficiency virus 1, IIIB. It is filed as functional, organism-based. In outline:
as §1

Data set [8] relates to Neuron. The experiment in a line: Induction of calcium accumulation at delayed phase in primary mouse neuron at 1 uM. Type of data set: functional, cell-based. Summed up: (§4)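 Primary E16 CD1 mouse cortex/hippocampus neurons on coverslips, 14–18 days in vitro, loaded 30 min with 2 µM Fluo-4 AM in aCSF; three baseline images, then compound or vehicle in aCSF added at 1 µM final. Baseline fluorescence subtracted; changes averaged over all cells from at least triplicate runs, acute and delayed phases.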

For data set [9], the system named is Neuron. The experiment in a line: Induction of calcium accumulation at acute phase in primary mouse neuron at 1 uM. It is filed as functional, cell-based. In outline: as §4
Data set [10] in a line: Neurotoxicity in mouse primary neurons assessed as loss of MAP-2 intensity at 0.0001 to 10 uM incubated for 48 hrs by semi-quantitative analysis. To be noted: neuron.
In data set [11] the target is Human immunodeficiency virus type 1 reverse transcriptase (Human immunodeficiency virus 1, UniProt Q72547). The experiment in a line: Inhibition of HIV1 Reverse transcriptase incubated for 30 mins by fluorescence based analysis.
Data set [12] deals with Human immunodeficiency virus 1. The experiment in a line: Antiviral activity against HIV1 harboring Y181C mutant infected in human TZM-bl cells. Type of data set: functional, organism-based. To be noted: Human immunodeficiency virus 1, TZM-bl. In outline:
as §2

Data set [13] deals with Human immunodeficiency virus 1. The experiment in a line: Antiviral activity against HIV1 harboring L100I/K103N double mutant infected in human TZM-bl cells. It is filed as functional, organism-based. To be noted: Human immunodeficiency virus 1, TZM-bl.
In data set [14] the test system is Human immunodeficiency virus 1. The experiment in a line: Antiviral activity against HIV1 harboring K103N mutant infected in human TZM-bl cells. To be noted: Human immunodeficiency virus 1, TZM-bl. Type of data set: functional, organism-based. Summed up:
as §2

Data set [15] in a line: Selectivity ratio of IC50 for antiviral activity against wild type HIV1 IIIB infected in human TZM-bl cells to IC50 for antiviral activity against HIV1 harboring A17 mutant infected in human TZM-bl cells. It is filed as toxicity, cell-based. To be noted: human immunodeficiency virus 1. Summed up: (§5)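 TZM-bl cells (2x10⁵/mL) with 15 µg/mL DEAE-dextran were infected with HIV-1 IIIB, A17 (K103N/Y181C) IIIB variant, or NL4-3-based NNRTI-resistant mutants. Compound was present at 0.05–500 nM (DMSO held constant, 0.005% or 0.05%) for 48 hr at 37°C, 5% CO₂.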

A short description of data set [16]: Selectivity ratio of IC50 for antiviral activity against wild type HIV1 IIIB infected in human TZM-bl cells to IC50 for antiviral activity against HIV1 harboring Y181C mutant infected in human TZM-bl cells. It is filed as toxicity, cell-based. The settings on record: human immunodeficiency virus 1. In outline: as §5
Data set [17] in a line: Selectivity ratio of IC50 for antiviral activity against wild type HIV1 IIIB infected in human TZM-bl cells to IC50 for antiviral activity against HIV1 harboring L100I/K103N double mutant infected in human TZM-bl cells. To be noted: human immunodeficiency virus 1. Type of data set: toxicity, cell-based. Summed up:
as §5

Data set [18] in a line: Selectivity ratio of IC50 for antiviral activity against wild type HIV1 IIIB infected in human TZM-bl cells to IC50 for antiviral activity against HIV1 harboring K103N mutant infected in human TZM-bl cells. It is filed as toxicity, cell-based. The settings on record: human immunodeficiency virus 1. In outline: as §5
A short description of data set [19]: Neurotoxicity in mouse primary neurons assessed as loss of MAP-2 intensity incubated for 48 hrs by imaging analysis. Type of data set: toxicity, cell-based. To be noted: neuron. In outline:
as §3

Data set [20] is described as follows: Safety index, ratio of TC10 for neurotoxicity in mouse primary neurons assessed as loss of MAP-2 intensity to EC50 for antiviral activity against wild type HIV1 IIIB infected in human TZM-bl cells. The settings on record: mouse primary neurons, TZM-bl cells. It is filed as toxicity, cell-based. Summed up: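 Primary neuronal cultures from cortex/hippocampus of E16 CD1 mouse embryos (>95% neurons). Cells were then methanol:acetic acid-fixed and MAP-2 stained, and intensity was image-quantified. S-index = TC10/(100×EC50 vs HIV-1 IIIB in TZM-bl).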

The test system of data set [21] is TZM. The experiment in a line: Cytotoxicity against human TZM-bl cells assessed as reduction in viability incubated for 48 hrs by CellTiter-Blue cell viability assay. A general note: Alamar Blue is a resazurin reagent that responds to reducing activity.

By EC50 is commonly meant the concentration needed to bring the measured effect to its halfway point. A lower EC50 goes with a more potent agent. A word on the CC50: it is the concentration giving 50% cytotoxicity. As usually defined, the IC50 is the concentration that inhibits the measured activity by half.

`N#Cc1ccc2c(S(=O)(=O)n3nc(Nc4ccc(C#N)c(Cl)c4)nc3N)cccc2c1`: the EC50 was determined as 0.42 nM in data set [1] and 39.6 nM in data set [2]. Besides, the CC50 in [3] amounted to 6000 nM. In addition, the selectivity ratio in data set [4] came to 17000; in data set [5] it was 240.
Compound `Nc1nc(Nc2ccc(Cl)cc2)n(S(=O)(=O)c2ccc(Cl)s2)n1` yielded an EC50 in data set [1] of less than 100 nM. In addition, in data set [2], the outcome was inactive.
Turning to `CN(C)c1cccc2c(S(=O)(=O)n3nc(Nc4ccc(Cl)cc4)nc3N)cccc12`, the EC50 in [1] is 10.6 nM; in data set [2] it was greater than 1000 nM.
Take `O=C1Nc2ccc(Cl)cc2[C@@](C#CC2CC2)(C(F)(F)F)O1` [EFAVIRENZ]: the EC50 in data set [1] is 0.68 nM; in data set [2], 18 nM. In addition, in [3], the CC50 was greater than 5000 nM. Further, the TC10 in data set [6] amounted to 70 nM. This compound also gave an IC50 in data set [7] of 0.66 nM. In addition, in data set [8], the outcome was Active. Further, in data set [9], the outcome was inactive. Moreover, the Activity entry in data set [10] is given as “Non-Toxic”.
In data set [1], `Nc1nc(Nc2ccc(Cl)cc2)n(S(=O)(=O)c2cnn(-c3ccc(C(F)(F)F)cn3)c2)n1` displayed a 50% effective concentration (EC50) of less than 100 nM. Besides, the result in data set [2] was inactive.
In the case of `N#Cc1ccc2c(S(=O)(=O)n3nc(Nc4ccc(C#N)c(C#N)c4)nc3N)cccc2c1`, the half-inhibitory concentration (IC50) in [11] is 350 nM; in data set [2], 1.3 nM; in data set [12], 3.7 nM; in [13], 1050 nM; in [14], 5.9 nM; in data set [7] it was 0.32 nM. Moreover, the EC50 in [1] was found to be 0.21 nM. In addition, the “Ratio IC50” value in data set [15] is recorded as 41; in [16] it was 140; in data set [17], 3500; in data set [18], 8.9. Besides, the results for the CC50 in [3] and in data set [21] were 28000 nM and 27000 nM, respectively. Besides, the selectivity ratio in [4] stood at 130000; in data set [5], 570; in data set [20], 140. Moreover, the TC10 in data set [19] is 4500 nM. In addition, in [10], the Activity result is reported as “Non-Toxic”.
For `N#Cc1ccc(Nc2nc(N)n(S(=O)(=O)c3c(Cl)nc4sccn34)n2)cc1`, the EC50 in data set [1] amounted to 1.77 nM; in data set [2], 705 nM.
In the same order, the values of `CC(=O)Nc1nc(C)c(S(=O)(=O)n2nc(Nc3cc(Cl)c(Cl)cc3Cl)nc2N)s1` are greater than 1000 nM and greater than 1000 nM.
In the case of `N#C/C=C/c1ccc2c(S(=O)(=O)n3nc(Nc4ccc(CC#N)cc4)nc3N)cccc2c1`, the EC50 in [1] is 0.22 nM; in data set [2], 24.5 nM. In addition, in data set [3], the CC50 worked out at 910 nM. Moreover, the selectivity ratio in [4] was found to be 4100.
The compound `Cn1cnc(S(=O)(=O)n2nc(N)nc2Nc2ccc(Cl)cc2)c1` displayed an EC50 in data set [1] of less than 100 nM. Moreover, the outcome in [2] was inactive.
Consider `N#CCc1ccc2c(S(=O)(=O)n3nc(Nc4ccc(C#N)c(Cl)c4)nc3N)cccc2c1`, for which the EC50 is 0.598 nM in data set [1] and 153 nM in data set [2].
On to `N#Cc1ccc(Nc2nc(N)n(S(=O)(=O)c3cccc4cc(C#N)ccc34)n2)cc1`, for which the IC50 in data set [11] is 700 nM; in [1], 0.23 nM; in data set [2], 55 nM; in data set [12] it was 18 nM; in data set [13] it was 1500 nM; in data set [14], 8.8 nM. This compound returned an IC50 in data set [7] of 0.32 nM. Moreover, the “Ratio IC50” value in data set [15] is listed as 240; in data set [16] it was 80; in data set [17], 6700; in [18], 39. Moreover, the CC50 in [3] and in data set [21] was 7800 nM each time. The selectivity ratio was determined as 22000 in [4], 160 in data set [5] and 5.4 in data set [20]. Further, the TC10 in data set [19] worked out at 170 nM; in data set [6] it was 50 nM. The Activity entry in [10] is recorded as “Non-Toxic”.
For `Cc1cc(/C=C/C#N)cc(C)c1Nc1ccnc(Nc2ccc(C#N)cc2)n1` [RILPIVIRINE], the IC50 in [11] worked out at 160 nM; in data set [1] it was 0.33 nM; in [2], 0.8 nM; in [12], 1.3 nM; in [13] it was 14 nM; in data set [14], 1.3 nM. The compound also yielded an IC50 in data set [7] of 0.35 nM. Further, the CC50 in data set [3] and in [21] was greater than 5000 nM throughout. In addition, the TC10 in data set [19] is 930 nM; in [6], 600 nM. In addition, the result in data set [9] was inactive. Besides, the Activity entry in data set [10] is “Non-Toxic”.
In the case of `Nc1nc(Nc2ccc(Cl)cc2)nn1S(=O)(=O)c1ccc2ccccc2c1`, the IC50 in data set [11] worked out at 280 nM; in data set [7], 9.3 nM. Further, the outcome in data set [3] was inactive. The TC10 in data set [19] is 6100 nM. In [20], the selectivity ratio worked out at 6.5. For the same compound, the Activity entry in data set [10] is “Non-Toxic”.
As to `Cc1cc(C)c(S(=O)(=O)n2nc(Nc3ccc(Cl)cc3)nc2N)c(C)c1`, the EC50 in data set [1] was 32 nM.
In the case of `Cc1nc(C)c(S(=O)(=O)n2nc(Nc3ccc(C#N)c(Cl)c3)nc2N)s1`, the figures for the EC50 in [1] and in data set [2] were 0.879 nM and 306 nM, respectively.
